Test results from ChEMBL document CHEMBL5143611, “Antillatoxin-Stimulated Neurite Outgrowth Involves the Brain-Derived Neurotrophic Factor (BDNF) - Tropomyosin Related Kinase B (TrkB) Signaling Pathway” (J Nat Prod, 2022).
Active and inactive are the calls of the source. No cut-off for these calls is given here.

Legend:
[1] = Induction of aspartate release in Swiss Webster mouse immature cerebrocortical neuron assessed as increase in aspartate concentration at 100 nM incubated for 2 hrs by HPLC based fluorescence method; format: functional, Cerebral cortex neuron
Method in brief: (§1)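 Cortical neurons at 5 DIV in 96-well plates. Medium saved and cells washed in Locke's buffer, pH 7.4. Exposure in that buffer for 2 h at 22 °C, then three washes and return to the saved medium for 22 h at 37 °C. Medium then collected, derivatized with o-phthaldialdehyde and analysed by HPLC with fluorescence detection.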

[2] = Induction of aspartate release in Swiss Webster mouse immature cerebrocortical neuron assessed as increase in aspartate concentration at 30 nM incubated for 2 hrs by HPLC based fluorescence method; format: functional, Cerebral cortex neuron; method in brief: as §1
[3] = Induction of glutamate release in Swiss Webster mouse immature cerebrocortical neuron assessed as increase in glutamate release at 30 nM incubated for 2 hrs by HPLC based fluorescence method; format: functional, Cerebral cortex neuron; method in brief: as §1
[4] = (§2) Induction of BDNF release in Swiss Webster mouse immature cerebrocortical neuron assessed as increase in BDNF release incubated for 4 days by sandwich ELISA method; format: functional, cell-based; conditions: Cerebral cortex neuron, 96 h
Method in brief: (§3)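 In situ sandwich ELISA. Plates coated overnight at 4 °C with anti-BDNF capture antibody, then blocked. Immature cortical neurons plated directly in the wells with BDNF standards and treated from 3 h after plating; 50 mM KCl served as comparator. After 4 days cells were washed off with TBST, and bound BDNF was detected with a polyclonal antibody for 2 h at RT.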

Cerebral cortex neuron [5] = test: as §2; format: functional, cell-based; conditions: time 4.0 day, DDE = dose-dependent effect; method in brief: as §3
Cerebral cortex neuron [6] = test: Induction of BDNF release in Swiss Webster mouse immature cerebrocortical neuron assessed as increase in BDNF release at 100 to 3000 nM incubated for 4 days by sandwich ELISA method; format: functional, cell-based; conditions: dose 100-3000 nM, time 4.0 day; method in brief: as §3
Cerebral cortex neuron [7] = test: Induction of BDNF release in Swiss Webster mouse immature cerebrocortical neuron assessed as increase in BDNF synthesis at 30 nM incubated for 30 mins by western blot analysis; format: functional, cell-based
Method in brief: (§4)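 DIV-1 cortical neurons in six-well plates exposed to 30 nM for 30 min at 37 °C. Where antagonists were used, 15 min preincubation. Exposure stopped on ice, cells washed in cold PBS and lysed 30 min at 4 °C. Protein measured by Bradford. Equal protein run on 10% SDS-PAGE, blotted to PVDF, probed with specific antibodies, ECL detection.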

Cerebral cortex neuron [8] = test: Induction of glutamate release in Swiss Webster mouse immature cerebrocortical neuron assessed as increase in glutamate release at 30 to 100 nM incubated for 2 hrs by HPLC based fluorescence method; format: functional, cell-based; conditions: dose 30-100 nM; method in brief: as §1
[9] = Induction of glutamate release in Swiss Webster mouse immature cerebrocortical neuron assessed as increase in glutamate release at 100 nM incubated for 2 hrs by HPLC based fluorescence method; format: functional, Cerebral cortex neuron; method in brief: as §1
[10] = target: BDNF/NT-3 growth factors receptor (Homo sapiens) (UniProt Q16620); test: Activation of full length isoform of TrkB receptor (unknown origin) expressed in mouse cerebrocortical neuron assessed as increase in neurite length at 30 nM incubated for 24 hrs by DiI dye based microscopic analysis; format: cell-based; conditions: filed as activator
Method in brief: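 E16 mouse cortical neurons plated at 0.5 × 10^6/well and lipofected 2 h after plating with 0.5 µg gene-of-interest plasmid or empty vector plus 0.25 µg GFP plasmid. 30 nM or vehicle added 3 h after transfection. Neurons imaged at DIV-2.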

[11] = target: BDNF/NT-3 growth factors receptor (Mus musculus) (UniProt P15209); test: Activation of TrkB receptor in Swiss Webster mouse immature cerebrocortical neuron assessed as phosphorylation of TrkB at Tyr516 residue at 30 nM incubated for 30 mins by western blot analysis; format: cell-based; conditions: filed as activator; method in brief: as §4
[12] = target: RAC-alpha serine/threonine-protein kinase (Mus musculus) (UniProt P31750); test: Activation of Akt signalling pathway in Swiss Webster mouse immature cerebrocortical neuron assessed as increase in AKT phosphorylation of Ser473 by measuring fold change at […] incubated for 24 hrs by western blot analysis; format: cell-based; conditions: filed as activator, dose lower 10.0 µM
[13] = target: Serine/threonine-protein kinase mTOR (Mus musculus) (UniProt Q9JLN9); test: Activation of mTOR signalling pathway in Swiss Webster mouse immature cerebrocortical neuron assessed as increase in mTOR phosphorylation at Ser2448 at […] incubated for 3 hrs by western blot analysis; format: cell-based; conditions: filed as activator

Chain of RAC-alpha serine/threonine-protein kinase (Mus musculus) (P31750 whole entry): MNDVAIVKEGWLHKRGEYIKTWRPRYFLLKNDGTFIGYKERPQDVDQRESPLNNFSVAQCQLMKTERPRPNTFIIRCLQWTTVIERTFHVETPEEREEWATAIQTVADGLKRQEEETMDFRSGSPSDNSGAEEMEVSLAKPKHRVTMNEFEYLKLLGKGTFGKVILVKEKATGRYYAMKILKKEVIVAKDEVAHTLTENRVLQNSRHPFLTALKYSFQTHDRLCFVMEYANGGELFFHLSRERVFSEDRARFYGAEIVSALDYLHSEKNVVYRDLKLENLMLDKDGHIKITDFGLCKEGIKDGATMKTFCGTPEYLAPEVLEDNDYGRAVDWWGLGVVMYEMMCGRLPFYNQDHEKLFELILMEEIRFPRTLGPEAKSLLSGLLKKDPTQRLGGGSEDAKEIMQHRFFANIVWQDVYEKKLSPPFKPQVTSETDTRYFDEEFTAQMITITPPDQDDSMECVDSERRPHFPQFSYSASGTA
Chain of BDNF/NT-3 growth factors receptor (Mus musculus) (P15209 whole entry): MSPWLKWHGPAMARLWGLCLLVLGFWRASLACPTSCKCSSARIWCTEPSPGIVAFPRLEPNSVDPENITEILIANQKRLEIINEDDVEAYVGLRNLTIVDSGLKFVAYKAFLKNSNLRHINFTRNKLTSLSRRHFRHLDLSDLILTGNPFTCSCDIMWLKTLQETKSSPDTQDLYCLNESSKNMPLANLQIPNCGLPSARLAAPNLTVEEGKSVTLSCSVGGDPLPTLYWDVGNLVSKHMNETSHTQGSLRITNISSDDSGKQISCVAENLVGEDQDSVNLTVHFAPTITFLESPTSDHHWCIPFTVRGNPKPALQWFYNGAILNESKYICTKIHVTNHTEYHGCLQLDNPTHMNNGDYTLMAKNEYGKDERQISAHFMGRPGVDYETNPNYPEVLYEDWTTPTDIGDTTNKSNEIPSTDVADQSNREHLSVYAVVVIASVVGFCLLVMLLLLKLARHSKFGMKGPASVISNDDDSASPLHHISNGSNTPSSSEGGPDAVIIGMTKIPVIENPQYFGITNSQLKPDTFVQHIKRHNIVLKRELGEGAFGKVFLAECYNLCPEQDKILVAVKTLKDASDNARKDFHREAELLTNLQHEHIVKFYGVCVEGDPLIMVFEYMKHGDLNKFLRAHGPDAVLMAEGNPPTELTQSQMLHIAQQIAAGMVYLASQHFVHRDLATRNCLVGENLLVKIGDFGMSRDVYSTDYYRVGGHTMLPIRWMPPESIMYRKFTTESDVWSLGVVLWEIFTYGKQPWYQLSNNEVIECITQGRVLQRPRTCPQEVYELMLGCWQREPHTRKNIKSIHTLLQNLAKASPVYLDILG
Chain of BDNF/NT-3 growth factors receptor (Homo sapiens) (Q16620 32-822 limits assumed): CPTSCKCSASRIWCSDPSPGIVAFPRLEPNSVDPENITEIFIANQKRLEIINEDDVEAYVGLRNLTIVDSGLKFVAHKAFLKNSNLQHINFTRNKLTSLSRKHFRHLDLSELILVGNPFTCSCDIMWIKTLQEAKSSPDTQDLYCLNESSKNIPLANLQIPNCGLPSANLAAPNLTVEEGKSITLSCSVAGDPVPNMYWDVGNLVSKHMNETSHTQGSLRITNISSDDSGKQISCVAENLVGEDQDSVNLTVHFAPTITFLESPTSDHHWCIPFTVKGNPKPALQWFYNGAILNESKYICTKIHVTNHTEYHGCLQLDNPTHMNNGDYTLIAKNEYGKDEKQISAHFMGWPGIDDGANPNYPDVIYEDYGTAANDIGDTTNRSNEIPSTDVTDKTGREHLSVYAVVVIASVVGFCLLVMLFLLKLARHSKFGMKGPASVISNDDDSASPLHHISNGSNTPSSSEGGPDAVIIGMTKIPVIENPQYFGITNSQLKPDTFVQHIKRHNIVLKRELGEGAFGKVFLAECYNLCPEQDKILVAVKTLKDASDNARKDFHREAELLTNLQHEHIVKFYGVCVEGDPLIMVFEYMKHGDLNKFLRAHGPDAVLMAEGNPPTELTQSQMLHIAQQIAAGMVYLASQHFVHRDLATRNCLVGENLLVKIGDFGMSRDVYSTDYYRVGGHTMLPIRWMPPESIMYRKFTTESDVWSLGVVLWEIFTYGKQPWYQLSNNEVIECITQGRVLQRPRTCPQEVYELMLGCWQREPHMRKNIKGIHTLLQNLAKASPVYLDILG

C=C1CC(=O)N[C@@H](C)C(=O)N(C)[C@@H](C(C)C)C(=O)NCC(=O)O[C@@H](/C(C)=C/C(C)=C/C(C)(C)C)[C@@H]1C [ANTILLATOXIN]
Activity [1]: 1.73 µM | Activity [2]: 1.81 µM | Activity [3]: 2.32 µM | EC50 [4]: 450 nM | Activity (Cerebral cortex neuron [5]): Dde | Activity (Cerebral cortex neuron [6]): Active | Activity (Cerebral cortex neuron [7]): Active | Activity (Cerebral cortex neuron [8]): Active | Activity [9]: 2.07 µM | Activity [10]: Active | Activity [11]: Active | fold change (FC) [12]: 3 | fold change (FC) [13]: 2
